Compound activity: PubChem BioAssay, several laboratories
The list is not random: actives were taken first. Their share in the collection is about 5%.
CSC inhib – cancer stem cell viability inhibitors, primary screen, luminescence | cancer stem cell-like cells viability | inhibition, % at 7.5 µM | 1.1% of 300,000 active | AID 2717, 2010; in the data active = inhibition above about 75%; inconclusive = no clear call, values can overlap the other calls; tested in HMLE shEcad cells
XBP1 UPR activ – activators of adaptive XBP1 UPR arm, primary screen, cell-based, CHO-XBP1 luciferase reporter, luminescence, uHTS | IRE1-XBP1 UPR activation; percent of tunicamycin response, DMSO as zero | activation, % at 20 µM | 0.33% of 330,000 active | AID 463104, 2010;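 active = versus positive control, 20 µM dose yields 30% or more activation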;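 also: 100% = tunicamycin at 10 µg/mL and 0% = DMSO only wells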
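Material: CHO cell line with stable XBP1 luciferase reporter; buffer or medium: F12 medium containing 10% fetal bovine serum; compound: single point, 20 µM final compound, 1% DMSO; incubation: 6 h treatment, 37 °C; measured by: glow luminescence from Steady-Glo reagent; evaluation: activation, % of tunicamycin; control set: tunicamycin high, DMSO low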
Beta cell apopt – inhibitors of cytokine-induced beta cell apoptosis, primary screen, luminescence; INS-1E cytokine-induced death, ATP luminescence, 48 h; percent of positive-control rescue, neutral wells zero; protection from apoptosis, % (test concentration not listed); 0.8% of 300,000 active; AID 435005, 2010;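 active = Every replicate reaches about 75%, or at least half do and their mean reaches it too, limit read from the data; inconclusive = At least half of replicates reach the limit but their mean does not; inactive = Under half of replicates reach the limit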;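 also: 0% = cytokine-treated negative control wells and 100% = positive control rescue; higher means more ATP so stronger rescue from cytokine killing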
T cruzi repl – inhibitors of intracellular T. cruzi growth, primary screen, luminescence, NIH3T3 host cells; T. cruzi beta-gal in NIH3T3, 90 h; inhibition, % (test concentration not listed); 1.4% of 300,000 active; AID 1885, 2009;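 active = mean inhibition across valid replicates above about 55%, limit read from the data; inconclusive = mean below that limit but half or more replicates reach it; inactive = mean below it, under half of replicates reach it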;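 also: signal also drops with host cell toxicity which is not excluded here; 0% = plate median of DMSO wells and 100% = zero luminescence signal; higher percent means less beta-gal luminescence so fewer parasites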
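Incubation – ≥90 h infection period, 3 h prior cell attachment · System – NIH/3T3 fibroblasts plus reporter T. cruzi · Doses – compound pinned at 50 nL/well, DMSO · Read-out basis – percent inhibition of parasite-derived β-gal signal · Signal – luminescent β-galactosidase signal after 60 min lysis · Also added – 5000 T. cruzi trypomastigotes/well · Medium – Low-serum DMEM with 2% FBS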
Mdm2-MdmX inh – inhibitors of human Mdm2-MdmX association, primary screen, cell-based, luminescence, split luciferase, SaOS-2, uHTS; Protein Mdm4 (Homo sapiens) + E3 ubiquitin-protein ligase Mdm2 (Homo sapiens), …; SaOS-2 split-luciferase Mdm2/MdmX complementation; inhibition, % at 8 µM; 3% of 330,000 active; AID 485346, 2010;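 active = inhibition of at least 50% at 8 µM in the primary screen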
Target sequence (O15151 whole entry, looked up): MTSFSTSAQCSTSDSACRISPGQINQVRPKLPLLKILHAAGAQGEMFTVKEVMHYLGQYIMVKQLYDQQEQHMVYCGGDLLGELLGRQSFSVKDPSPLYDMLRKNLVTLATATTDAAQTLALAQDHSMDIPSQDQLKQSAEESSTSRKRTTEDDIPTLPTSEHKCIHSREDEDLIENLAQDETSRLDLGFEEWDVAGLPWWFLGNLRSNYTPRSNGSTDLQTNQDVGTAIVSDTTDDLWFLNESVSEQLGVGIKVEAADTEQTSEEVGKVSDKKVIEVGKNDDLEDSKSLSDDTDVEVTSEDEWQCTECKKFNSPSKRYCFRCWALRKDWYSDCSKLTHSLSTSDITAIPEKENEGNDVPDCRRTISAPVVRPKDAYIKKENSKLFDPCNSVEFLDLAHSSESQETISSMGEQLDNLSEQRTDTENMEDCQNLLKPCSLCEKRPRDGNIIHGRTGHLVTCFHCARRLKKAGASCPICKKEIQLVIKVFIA
Target sequence (Q00987 whole entry, looked up): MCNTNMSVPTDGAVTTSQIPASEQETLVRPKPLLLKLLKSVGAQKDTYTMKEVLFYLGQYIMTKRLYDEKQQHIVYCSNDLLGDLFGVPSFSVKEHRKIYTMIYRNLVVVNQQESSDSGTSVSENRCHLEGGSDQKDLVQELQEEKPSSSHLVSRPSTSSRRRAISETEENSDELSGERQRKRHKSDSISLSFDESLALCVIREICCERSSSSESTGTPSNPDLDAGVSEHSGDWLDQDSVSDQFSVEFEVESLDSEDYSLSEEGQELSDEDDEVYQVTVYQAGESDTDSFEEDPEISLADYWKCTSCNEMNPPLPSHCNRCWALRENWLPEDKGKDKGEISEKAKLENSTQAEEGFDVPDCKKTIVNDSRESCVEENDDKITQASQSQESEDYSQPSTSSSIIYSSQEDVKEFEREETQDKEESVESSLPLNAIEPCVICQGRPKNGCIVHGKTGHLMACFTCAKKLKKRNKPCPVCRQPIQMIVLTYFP
UPR CHOP act – activators of apoptotic CHOP UPR arm, primary screen, cell-based, CHO-CHOP luciferase reporter, luminescence, uHTS; UPR activation; percent of tunicamycin response over DMSO baseline; activation, % at 10 µM; 0.34% of 330,000 active; AID 449763, 2010;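 active = at 10 µM dose, activation of 40% or more, normalized to positive control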;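 also: 100% = tunicamycin at 10 µg/mL and 0% = DMSO alone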
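assay system = CHO CHOP reporter cells | amount = 500 CHO-CHOP cells per well | buffer or medium = F12 with 10% FBS | incubation = 16-18 h cell attachment, then 6 h compound exposure, 37 °C | detection = luminescence read with Steady-Glo | read-out = percent activation relative to tunicamycin control | controls = tunicamycin high control, DMSO low control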
Numbers without * were called inactive; ? = inconclusive; · = no result shown.

SMILES	CSC inhib	XBP1 UPR activ	Beta cell apopt	T cruzi repl	Mdm2-MdmX inh	UPR CHOP act
O=C(C1CC(=O)N(c2ccc3c(c2)OCCO3)C1)N1CCN(c2cccc(C(F)(F)F)c2)CC1 (centres undefined)	-4.9	-1.7	-5.0	6.5	28.4	-1.4
CN1CCN(Cc2cc(=O)oc3cc4c(cc23)CCC4)CC1	7.8	-1.5	-0.4	30.4	7.5	-0.3
O=C(NNC(=O)c1ccccc1O)c1ccc(Cl)c(S(=O)(=O)N2CCc3ccccc32)c1	9.9	-0.1	83.1*	6.2	48.9	3.1
CC(C)(C)C1=CC(=Nc2ccccc2N)C=C(C(C)(C)C)C1=O	-5.7	-0.1	-2.5	-4.9	20.8	-1.2
Cc1ccc(-c2nnc(N3CCCCCC3)c3ccccc23)cc1	44.9	7.4	12.0	64.1*	8.7	10.8
CC(=O)Nc1cccc(Oc2ncccc2[N+](=O)[O-])c1	3.8	-1.0	-7.0	-7.9	-13.0	1.6
O=C(N/N=C/c1ccncc1)c1ccccc1OCc1ccc(Br)cc1	49.3	-0.2	7.6	70.7*	10.4	2.1
Cc1ccc(C(CNC(=O)c2ccco2)N2CCN(C)CC2)cc1 (centres undefined)	-17.6	-1.4	·	-6.8	10.7	0.3
CN1CCN(CC(=O)c2ccccc2F)CC1	-0.1	0.8	-4.1	-8.9	14.9	0.6
O=C(Nc1ccc(F)c(Cl)c1)C1CCN(c2ncnc3c2nc2n3CCCCC2)CC1	-14.5	-7.4	-10.2	8.4	47.4	0.8
COc1cc(/C=N/n2c(=S)[nH]nc(C)c2=O)cc([N+](=O)[O-])c1O	-16.9	-2.5	·	1.6	-7.8	-0.9
CCC(=O)NC(=S)Nc1cccc(Cl)c1N1CCCCC1	85.4*	5.8	7.2	9.0	16.9	-2.1
COc1ccc(-c2nc(NC(=O)c3c(C)noc3C)sc2C)cc1	·	-3.9	·	·	13.1	0.0
Fc1cccc(NC(=S)N2CCn3cccc3C2c2cccnc2)c1 (centres undefined)	6.8	1.1	-1.6	63.3*	7.5	-1.4
COc1cc(NC(=O)C2CCCCC2)c(OC)cc1NC(=O)CCC(=O)NCc1ccco1	-16.8	0.9	3.4	-9.2	17.9	2.6
CC1=C(C(N)=O)C(c2cccnc2)n2nc(-c3cccc(C)c3)nc2N1 (centres undefined)	0.1	-1.4	-2.0	65.6*	27.6	-2.7
O=C(NCc1cccnc1)c1ccc([N+](=O)[O-])o1	14.9	-0.6	-16.7	73.6*	29.9	-0.2
Cc1ccc(C)c(N(CC(=O)Nc2ccc(-c3nc4ccc(C)cc4s3)cc2)S(C)(=O)=O)c1	70.1	1.1	1.1	65.4*	4.5	4.2
CCC/C(=C1/c2ccccc2C(=O)N1c1ccccc1)c1ccc2c(c1)OCCO2	88.8*	0.3	-10.9	·	29.2	-0.4
COc1ccc(NC(=O)CCNC(=O)c2ccco2)c(OC)c1	-9.3	0.6	-5.0	-9.4	4.5	3.5
Cc1cc(C)c(OCCCCN2CCNCC2)c(C)c1	82.1*	-2.3	0.7	9.8	-24.9	0.7
CCC(=O)Nc1ccc(-c2nnc(-c3ccccc3)o2)cc1	-13.3	1.2	4.7	56.6*	14.6	1.4
CCc1cc2c(=O)n(CCCOC)c(SCC(=O)Nc3oc(C)c4c(C)n[nH]c(=O)c34)nc2s1	-6.7	-3.5	-4.8	15.4	26.4	-0.5
COc1ccc(-c2[nH]ncc2N=Nc2cc(C)cc(C)c2)cc1	7.5	1.9	18.5	40.3	48.8	2.1
CN1CCC(N(C)S(=O)(=O)c2ccc(NC(=O)COc3cccc(Cl)c3)cc2)CC1	-3.3	-3.2	-0.7	55.9*	23.9	0.6
SMILES	CSC inhib	XBP1 UPR activ	Beta cell apopt	T cruzi repl	Mdm2-MdmX inh	UPR CHOP act
Cc1occc(=O)c1OC(=O)Nc1ccc(Cl)c(Cl)c1	37.7	·	105.7*	·	·	·
O=C(/C=C/c1ccc([N+](=O)[O-])cc1)NCc1cccnc1	-14.1	-6.8	95.3*	-10.2	14.3	1.5
C[C@H]1CN([C@@H](C)CO)C(=O)c2cc(NC(=O)C3CCCCC3)ccc2O[C@H]1CN(C)C(=O)Nc1ccc2c(c1)OCO2	-14.3	1.6	-2.7	·	-0.2	1.8
COc1cccc(-n2cc(C(=O)NCCCOC(C)C)c3ccccc3c2=O)c1	-11.8	-3.9	-10.2	-8.4	-12.0	2.5
O=C(CN(Cc1ccccc1Cl)S(=O)(=O)c1ccc(Cl)cc1)N/N=C/c1ccc(C(=O)O)cc1	·	-7.4	-1.2	-22.2	-8.0	-1.8
CN(Cc1nc(-c2ccccn2)no1)S(=O)(=O)c1ccc(Cl)cc1	-4.3	0.2	-2.1	-9.0	11.1	-1.1
CCc1ccccc1NC(=O)CN(C)C(=O)c1cc(C2CC2)nc2c1cnn2C(C)C	-12.1	1.2	-7.8	·	-7.9	-1.2
C=CCc1cc(Cl)ccc1OCCCn1ccnc1	2.8	-1.1	3.0	56.9*	13.6	-1.6
C(=C\c1nccc2c1[nH]c1ccccc12)/c1ccccc1	69.7	-1.2	12.7	19.1	32.0	5.5
O=NN(CCc1ccncc1)c1ccc(OCc2ccccc2)cc1	17.6	-3.1	99.2*	71.9*	17.4	3.2
O=C(N=Nc1c(O)[nH]c2ccc(Br)cc12)c1ccccc1-n1cccc1	80.2*	20.8	34.1	·	44.2	0.8
Cc1ccnc(NS(=O)(=O)c2ccc(NC(=O)c3ccc([N+](=O)[O-])s3)cc2)n1	27.0	-3.2	-8.6	66.9*	18.2	-1.1
S=C(NC1CCCCC1)N1CCn2cccc2C1c1cccnc1 (centres undefined)	-13.0	-2.5	-2.6	54.6*	26.3	-1.4
c1ccc(CSc2ccc(-c3ccccn3)nn2)nc1	-0.8	-0.5	-0.1	1.0	-40.7	4.1
COCCS(=O)(=O)N(Cc1ccccc1)[C@H](C(=O)OC)C(C)C	·	-0.2	·	·	15.1	2.2
COc1ccc2c(c1)CC(C(=O)Nc1ccc(Cl)cc1)/C(=N/O)O2 (centres undefined)	-3.4	-5.2	-1.4	-7.1	27.9	-1.1
O=C(Nc1cccc(C(F)(F)F)c1)Oc1ccc(Cl)c2cccnc12	43.2	·	115.5*	69.4*	·	·
